Activity calls are given as the source filed them. The rule behind the calls is not given here.
Key:
Canis familiaris [1] = assay: Intravenous effective dose for gastric antisecretory activity against histamine-stimulated gastric acid secretion in adult mongrel dogs; format: functional; settings: Canis lupus familiaris, Stomach
In short: (§1)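 Adult mongrel dogs with surgically prepared Heidenhain pouches received histamine to stimulate acid secretion. Compounds were given intravenously at 0.1-5 mg/kg. Reduction in acid output was measured against the non-drug control value in the same animal. ED50 for 50% inhibition was derived by linear regression, with 95% confidence limits.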

[2] = Dissociation constant (pKa); format: physicochemical
[3] = test system: Potassium-transporting ATPase (Oryctolagus cuniculus); assay: Inhibition of H+/K+ ATPase was evaluated by its ability to inhibit acid formation in rabbit gastric glands; Inactive
Canis familiaris [4] = species: Canis familiaris; assay: Peroral effective dose for gastric antisecretory activity against histamine-stimulated gastric acid secretion in adult mongrel dogs; Inactive; format: functional, organism-based; settings: Canis lupus familiaris; Stomach
[5] = target: T1, Potassium-transporting ATPase (Sus scrofa, UniProt P18434+P19156); assay: Ability to inhibit purified H+/K+ ATPase at pH 7.4 measured as release of inorganic phosphate from ATP using gastric membrane vesicles prepared from hog stomach; Inactive; format: tissue-based
T1 sequence (P18434 whole entry): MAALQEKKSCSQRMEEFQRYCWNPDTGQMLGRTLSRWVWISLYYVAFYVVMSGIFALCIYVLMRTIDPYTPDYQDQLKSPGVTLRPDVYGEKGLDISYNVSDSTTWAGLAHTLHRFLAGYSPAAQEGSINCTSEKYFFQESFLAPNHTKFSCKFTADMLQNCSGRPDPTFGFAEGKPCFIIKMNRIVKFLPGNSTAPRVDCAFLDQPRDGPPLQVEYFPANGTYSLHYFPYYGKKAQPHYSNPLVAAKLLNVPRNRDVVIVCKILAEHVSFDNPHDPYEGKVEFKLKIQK
T1 sequence (P19156 whole entry): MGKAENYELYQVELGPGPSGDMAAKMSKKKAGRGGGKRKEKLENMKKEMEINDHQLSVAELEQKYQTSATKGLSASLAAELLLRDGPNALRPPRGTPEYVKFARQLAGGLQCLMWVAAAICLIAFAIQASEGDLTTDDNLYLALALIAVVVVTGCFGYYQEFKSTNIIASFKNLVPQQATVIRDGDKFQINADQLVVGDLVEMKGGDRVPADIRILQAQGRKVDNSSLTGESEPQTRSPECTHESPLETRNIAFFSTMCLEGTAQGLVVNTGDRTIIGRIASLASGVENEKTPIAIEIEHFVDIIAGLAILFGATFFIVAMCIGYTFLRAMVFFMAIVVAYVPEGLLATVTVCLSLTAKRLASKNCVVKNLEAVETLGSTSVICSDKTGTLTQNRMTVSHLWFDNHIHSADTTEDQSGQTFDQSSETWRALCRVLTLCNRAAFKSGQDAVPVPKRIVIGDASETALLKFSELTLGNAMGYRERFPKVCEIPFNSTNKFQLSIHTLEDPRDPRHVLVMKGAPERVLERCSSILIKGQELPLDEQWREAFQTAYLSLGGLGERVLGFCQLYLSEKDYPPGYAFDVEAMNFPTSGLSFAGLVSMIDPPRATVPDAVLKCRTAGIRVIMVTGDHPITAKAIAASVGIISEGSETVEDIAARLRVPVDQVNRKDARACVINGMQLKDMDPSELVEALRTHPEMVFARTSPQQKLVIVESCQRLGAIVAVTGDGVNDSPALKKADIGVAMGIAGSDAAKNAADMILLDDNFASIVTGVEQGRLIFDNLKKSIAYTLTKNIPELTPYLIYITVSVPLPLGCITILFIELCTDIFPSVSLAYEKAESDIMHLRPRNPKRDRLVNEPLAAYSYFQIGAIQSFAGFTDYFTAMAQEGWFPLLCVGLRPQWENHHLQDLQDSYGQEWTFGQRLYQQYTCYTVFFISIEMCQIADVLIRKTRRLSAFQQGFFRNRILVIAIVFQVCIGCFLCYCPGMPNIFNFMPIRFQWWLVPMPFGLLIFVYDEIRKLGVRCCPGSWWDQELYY
In short: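 Gastric membrane vesicles from hog stomach were prepared by differential and zonal density gradient centrifugation. Activity was read as inorganic phosphate released from ATP at pH 7.4. IC50 was taken as the concentration giving 50% inhibition of K+-stimulated activity, calculated by linear regression and reported ± standard error of the mean. Protein was measured by the Bradford method against a gammaglobulin standard.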

Canis familiaris [6] = assay: Intravenous effective dose for gastric antisecretory activity against histamine-stimulated gastric acid secretion in adult mongrel dogs; Inactive; format: functional, organism-based; settings: Canis lupus familiaris; Stomach; in short: as §1
[7] = target: Potassium-transporting ATPase (Sus scrofa, UniProt P19156); assay: (§2) Inhibition of purified H+/K+ ATPase at pH 7.4 as released inorganic phosphate from ATP using hog stomach gastric membrane vesicles; format: tissue-based
Sequence of Potassium-transporting ATPase (Sus scrofa, UniProt P19156) (P18434 whole entry): as the sequence (P18434 whole entry) above
Sequence of Potassium-transporting ATPase (Sus scrofa, UniProt P19156) (P19156 whole entry): as the sequence (P19156 whole entry) above
In short: (§3)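 Gastric membrane vesicles from hog stomach were prepared by differential and zonal density gradient centrifugation. Activity was read as inorganic phosphate released from ATP at pH 7.4. Protein was measured by the Bradford method against a gammaglobulin standard.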

[8] = target: Potassium-transporting ATPase (Oryctolagus cuniculus); assay: Inhibition of H+/K+ ATPase as reduced acid formation in rabbit gastric glands
Canis familiaris [9] = assay: Intravenous effective dose for gastric antisecretory activity against histamine-stimulated gastric acid secretion in adult mongrel dogs; Inactive-less than 20% inhibition at 5 mg/Kg (experimental); format: functional, organism-based; settings: Canis lupus familiaris; Stomach; in short: as §1
[10] = target: T1, Potassium-transporting ATPase; assay: as §2; format: tissue-based; in short: as §3

Compound | ED50 (Canis familiaris [1]) | pKa [2] | ED50 (Canis familiaris [4]) | IC50 [7] | IC50 ([8]; read-out: IC50) | other results
Cc1nc2c(OCc3ccccc3)cccn2c1C | 0.1 mg/kg | 7 |  |  |  | 
OCc1c(C(F)(F)F)nc2c(OCc3ccccc3)cccn12 |  | 2 | inactive |  |  | IC50 [3]: Not Active; IC50 [5]: Not Active; ED50 (Canis familiaris [6]): inactive
Cc1nc2c(CCc3ccccc3)cccn2c1C | 0.2 mg/kg | 7.5 |  |  |  | 
Cc1nc2c(/C=C\c3ccccc3)cccn2c1C |  |  | inactive | 28400 nM | 17500 nM | ED50 (Canis familiaris [6]): inactive
Cc1ccn2c(CC#N)c(C)nc2c1OCc1ccccc1 |  |  |  | 13700 nM | 400 nM | 
Cc1nc2c(/C=C/Cc3ccccc3)cccn2c1CC#N |  |  |  | 14000 nM | 3800 nM | 
Cc1c(C(F)(F)F)nc2c(OCc3ccccc3)cccn12 |  | 2 |  |  |  | ED50 (Canis familiaris [9]): inactive
Cc1nc2c(OCc3ccccc3)nccn2c1C | 2 mg/kg | 4.8 |  |  |  | 
Cc1c(CC#N)nc2c(OCc3ccccc3)cccn12 | 0.8 mg/kg | 5.5 |  |  |  | 
N#CCc1c(C(F)(F)F)nc2c(OCc3ccccc3)cccn12 |  | 2 | inactive |  |  | IC50 [3]: Not Active; IC50 [5]: Not Active; ED50 (Canis familiaris [6]): inactive
Cc1nc2c(OCc3ccccc3)cccn2c1N |  |  |  | 890 nM | 310 nM | 
Cc1nc2c(CCc3ccccc3)cccn2c1N |  |  |  | 2100 nM | 1460 nM | 
Cc1nc2c(OCc3ccccc3)nccn2c1N |  |  |  |  | 8080 nM | IC50 [10]: 178 uM l-1
Cc1nc2c(CCc3ccccc3)nccn2c1N |  | 5.1 |  |  |  | ED50 (Canis familiaris [9]): inactive
Cc1nc2c3c(ccn2c1CC#N)CCC(c1ccccc1)O3 (stereo unspecified) | 0.06 mg/kg |  |  | 92 nM | 64 nM | 
Cc1nc2c(/C=C/Cc3ccccc3)cccn2c1N |  |  | inactive | 8600 nM | 14100 nM | ED50 (Canis familiaris [6]): inactive
Cc1nc2c(CCc3ccccc3)cccn2c1CC#N |  |  |  | 2000 nM | 130 nM | 
Cc1nc2c(OCc3ccccc3)cccn2c1CO | 0.3 mg/kg | 6.1 | inactive | 2200 nM | 530 nM | 
Cc1nc2c(/C=C/c3ccccc3)cccn2c1C |  |  |  | 1680 nM | 990 nM | 
Cc1nc2c(C/C=C/c3ccccc3)cccn2c1CC#N |  |  | inactive |  |  | IC50 [10]: 206 uM l-1; IC50 [8]: 442 uM l-1; ED50 (Canis familiaris [6]): inactive

Reference: ChEMBL document CHEMBL1130412, “Antiulcer agents. 6. Analysis of the in vitro biochemical and in vivo gastric antisecretory activity of substituted imidazo[1,2-a]pyridines and related analogues using comparative molecular field analysis and hypothetical active site lattice methodologies” (J Med Chem, 1997)
